Screening data deposited in PubChem BioAssay by several laboratories.
Efflux pump mplx = inhibitors of Candida antifungal efflux pumps expressed in yeast. inhibition, % at 10 µM. hit rate 0.44% among 330,000. S. cerevisiae Candida pump triplex, Nile Red efflux;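 active = plate passing quality check with inhibition over a set limit, or well fluorescence over plate mean plus 4 SD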;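 note: Nile Red retained in pooled yeast measured as flow cytometry median fluorescence; 0% = buffer negative control and 100% = Enniatin B positive control; higher means more Nile Red kept so more efflux inhibition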
IDE cell inh = inhibitors of human insulin-degrading enzyme in cells. AID 434962. inhibition, % at 5.59 µM. HEK cells, FAbetaB cleavage, fluorescence polarization. hit rate 0.41% among 320,000;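 active = percent inhibition above the average of all tested compounds plus 3 SD, set per screening campaign, cut at about 16% in these data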;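 note: IDE supplied by intact live HEK cells; FP after avidin binding of uncleaved biotin substrate so inhibition keeps polarization high; 0% = DMSO wells and 100% = 60 µM reference IDE inhibitor Ii1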
CR mimetic SO = caloric restriction mimetics inhibiting age-related superoxide in yeast; S. cerevisiae aged cells, superoxide DHE fluorescence; hits give low values; superoxide response (% of plate mean), % at 10 µM; hit rate 0.18% among 330,000;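 active = superoxide response under a set limit, about three screen SD below normal, cut at about 65% in these data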;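 note: yeast aged for seven days with compound at 30 °C before DHE staining; 100% = average MFI of all compound-treated wells on the plate with controls excluded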
IDE cell activ = IDE (human) activation, cell-based; P14735; HEK cells, FAbeta-B cleavage, fluorescence polarization; 0% vehicle, 100% cell-free pure enzyme wells; activation, % at 5.96 µM; hit rate 0.073% among 340,000;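 active = activation above the mean of all tested compounds plus 3 SD, set per screening campaign, cut at about 17% in these data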
Tb MetRS inh = blocks T. brucei methionyl-tRNA synthetase activity | purified T. brucei MetRS, ATP depletion, Kinase-Glo luminescence | inhibition, % at 11.9 µM | hit rate 0.4% among 360,000 | AID 624268;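 active = inhibition above a per-plate cutoff of the control wells' mean inhibition plus 3 SD, cut at about 5.5% in these data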;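 note: 0% = DMSO wells median and 100% = median of wells with control inhibitor compound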
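Dosing: 11.9 µM single point; system: parasite MetRS enzyme; technique: luminescence of leftover ATP; times: 15 min enzyme-compound preincubation, 2 h reaction, 10 min detection, 25 °C; replicates: each compound tested once; read-out basis: percent inhibition relative to median high and low control wells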
HDAC3 inhib = inhibitors of human histone deacetylase 3; O15379; recombinant HDAC3, fluorogenic peptide/trypsin coupled, fluorescence; inhibition, % at 8.3 µM; hit rate 0.15% among 320,000; in the data active = inhibition above about 26%, passing the limit was not always enough
Target sequence (O15379 whole entry, looked up): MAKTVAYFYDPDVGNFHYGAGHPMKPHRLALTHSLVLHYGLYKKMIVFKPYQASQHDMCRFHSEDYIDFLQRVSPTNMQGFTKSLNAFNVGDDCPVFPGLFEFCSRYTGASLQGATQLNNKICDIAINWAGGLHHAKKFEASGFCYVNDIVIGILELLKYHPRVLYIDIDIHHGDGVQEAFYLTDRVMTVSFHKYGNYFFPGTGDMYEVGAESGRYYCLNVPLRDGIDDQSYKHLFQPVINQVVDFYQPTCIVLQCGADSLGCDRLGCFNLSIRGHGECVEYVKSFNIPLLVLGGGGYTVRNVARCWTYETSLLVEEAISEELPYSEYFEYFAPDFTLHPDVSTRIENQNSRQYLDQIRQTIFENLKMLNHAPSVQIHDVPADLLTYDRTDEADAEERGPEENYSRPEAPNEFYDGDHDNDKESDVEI
Cmpd fluor yeast = counter-screen for efflux pump inhibitors: compound fluorescence. hit rate 4% among 1,700. shares compounds with Efflux pump mplx. fluorescence ratio to DMSO, % at 10 µM. S. cerevisiae AD/pABC3, flow cytometry. AID 588517;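 active = fluorescence ratio to DMSO above its plate's cutoff, the plate mean ratio plus 5 SD, cut at about 210% in these data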;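 note: unstained yeast with no Nile Red so the signal is compound autofluorescence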
CaMdr1 efflux inh = blocks the Candida albicans Mdr1 efflux pump in yeast. S. cerevisiae AD/CaMDR1, Nile Red efflux, flow cytometry. hit rate 1% among 1,700. inhibition, % at 10 µM. shares compounds with Efflux pump mplx. AID 588518; in the data active = inhibition above about 26%;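 note: 0% = DMSO vehicle and 100% = reference inhibitor; higher means more Nile Red retained so more efflux inhibition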
Cdr2 pump inh = blocks the Candida albicans Cdr2 efflux pump in yeast. Nile Red retention ratio vs DMSO, % at 10 µM. S. cerevisiae AD/CaCDR2, Nile Red retention, flow cytometry. shares compounds with Efflux pump mplx. AID 588520. hit rate 4% among 1,700; in the data active = Nile Red retention ratio vs DMSO above about 190%;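 note: higher ratio means more blocking of Cdr2 efflux of the dye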
Cdr1 pump inh = inhibitors of Candida albicans Cdr1 efflux pump | inhibition, % at 10 µM | shares compounds with Efflux pump mplx | hit rate 1% among 1,700 | S. cerevisiae AD/CaCDR1, Nile Red efflux, flow cytometry;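 active = inhibition above the screen-wide mean plus twice its standard deviation, cut at about 32% in these data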
An asterisk follows results filed as active; ? = inconclusive; . = no result shown. The list is not random: actives were taken first. Their share in the collection is about 1.4%.

SMILES | Efflux pump mplx | IDE cell inh | CR mimetic SO | IDE cell activ | Tb MetRS inh | HDAC3 inhib | Cmpd fluor yeast | CaMdr1 efflux inh | Cdr2 pump inh | Cdr1 pump inh
CC1(C)CC(=O)C(C(N)=NC(=O)c2ccccc2)=C(O)C1 | 0 | -5 | 116 | -4 | 1 | -2 | . | . | . | .
c1cc2ccc3ccc(CN4CCOCC4)c4ccc(c1)c2c34 | 1.1* | 2 | 95 | -5 | 0 | 7 | 106 | 0 | 101 | 0
N#CC1=C(S)N=C(N)C(c2nc(-c3ccccc3)cs2)C12CCCCC2 (stereo unspecified) | 0 | -1 | 102 | -1 | 0 | -5 | . | . | . | .
CNCc1ccccc1OCC(=O)Nc1ccccc1 | 8.2* | 2 | 111 | 8 | -1 | -5 | 106 | 0 | 106 | 0
O=C(c1ccc(Cl)cc1)[C@@H]1[C@@H]2C(=O)N(c3ccc(Cl)cc3)C(=O)[C@@H]2C2c3ccccc3C=NN21 (stereo partly specified) | 0.6* | 3 | 116 | -8 | 0 | 0 | 113 | 0 | 89 | 0
COc1ccccc1CNC(=O)CN(C)CC(=O)Nc1ccc(F)c(F)c1F | 0 | -2 | 97 | 3 | 0 | 1 | . | . | . | .
O=C(CSc1nc2ccccc2c(=O)n1-c1ccc(F)cc1)Nc1ccc(N2CCOCC2)cc1 | 0 | -2 | 111 | -1 | -1 | 0 | . | . | . | .
N#C/C(=C\c1ccco1)c1nc2ccccc2s1 | 0 | 15 | 101 | -6 | 0 | 8 | 108 | 0 | 110 | 0
O=C1c2ccccc2C(=O)N1c1cc([N+](=O)[O-])ccn1 | 0 | 0 | 95 | 2 | 0 | 3 | . | . | . | .
COc1ccc(CC(=O)Nc2c3c(nn2C(C)(C)C)CS(=O)C3)cc1 (stereo unspecified) | 1.8* | 1 | 123 | 6 | -1 | 2 | 114 | 0 | 100 | 0
Cc1cccc(C)c1NC(=O)C(c1ccccc1F)n1c(=O)c(-c2cc3ccccc3[nH]2)nc2ccccc21 (stereo unspecified) | . | . | . | . | 0 | . | . | . | . | .
N#CC(=C1C=CC(=NO)C(Cl)=C1)c1ccccc1 | . | . | . | . | 0 | . | . | . | . | .
CCCS(=O)(=O)c1nc(S(=O)(=O)c2ccc(C)cc2)c(NCc2ccco2)s1 | 10* | -1 | 103 | -5 | 0 | 1 | 98 | 0 | 87 | 0
COC(=O)c1cccc(NC(=O)CSc2nnc(C3CC3)n2C)c1 | 0 | 1 | 106 | 4 | 1 | 0 | . | . | . | .
CN(C)C(=O)c1ccc(NC(=O)c2ccc(-c3ccc(Cl)cc3)o2)cc1 | 0.6* | 6 | 131 | 0 | 0 | 4 | 108 | 0 | 110 | 0
O=C(NCC1CCCO1)c1ccc(Br)c(S(=O)(=O)N2CCOCC2)c1 (stereo unspecified) | 24* | -1 | 101 | 5 | 0 | 0 | 98 | 0 | 106 | 0
CCOC(=O)N1CCN(S(=O)(=O)c2ccc(C(=O)Nc3nnc(CC)o3)cc2)CC1 | 0 | 1 | 108 | -4 | 0 | -3 | . | . | . | .
CCOc1ccc(CCNC(=O)CCc2nc3ccccc3[nH]2)cc1OCC | 0 | 1 | 105 | 0 | 3 | 9 | . | . | . | .
O=C(NC1CCCc2ccccc21)c1cncc(Br)c1 (stereo unspecified) | 3.4* | 6 | 99 | -2 | 0 | 1 | 96 | 0 | 92 | 0
COc1ccc(NC(=O)C2(C)CCN2C(=O)c2ccc(C(C)(C)C)cc2)cc1OC (stereo unspecified) | . | . | . | . | 0 | . | . | . | . | .
Cc1ccc(NC(=S)Nc2ccc(Br)cc2)cc1 | 0 | 8 | 104 | 1 | 0 | 4 | . | . | . | .
CC(C)Sc1cc(N2CCOCC2)nc(-c2ccc(Cl)cc2)n1 | 0 | 4 | 99 | 5 | -1 | -10 | 94 | 0 | 91 | 0
CCOc1ccc(CN(C)CC(=O)NCc2ccc(F)cc2)cc1 | 0 | 2 | 84 | -3 | 0 | -3 | . | . | . | .
COc1ccc(S(=O)(=O)N2CCCCC2)cc1NC(=O)c1ccc(C)cc1 | 0 | -3 | 106 | 2 | 0 | -6 | . | . | . | .
CC1CCc2c(sc3nc(CN4CCOCC4)nc(N4CCc5ccccc5C4)c23)C1 (stereo unspecified) | 20* | 6 | 100 | 2 | -1 | ? | 91 | 0 | 116 | 0
SMILES | Efflux pump mplx | IDE cell inh | CR mimetic SO | IDE cell activ | Tb MetRS inh | HDAC3 inhib | Cmpd fluor yeast | CaMdr1 efflux inh | Cdr2 pump inh | Cdr1 pump inh
CC(=O)c1cccc(NC(=O)Cn2cnc(S(=O)(=O)N3CCCCC3)c2)c1 | 0 | 0 | 100 | 9 | 1 | 10 | . | . | . | .
CCCCCCCCCCOC(=O)Cn1c(COc2ccc(Cl)cc2)[n+](C)c2ccccc21 | 3.1* | -8 | 93 | 16 | 0 | 52* | 115 | 0 | 222* | 0
CCc1ccccc1NC(=O)CSc1nc(-c2ccccc2)nn1C(=O)c1cccc([N+](=O)[O-])c1 | 0 | 11 | 87 | . | . | 4 | . | . | . | .
O=C(C(=O)N1CCC(c2ccccc2)CC1)c1ccc(F)c(F)c1 | . | . | . | . | 0 | . | . | . | . | .
Nc1nc(SCC(=O)Nc2ccc([N+](=O)[O-])cc2)[nH]c(=O)c1NC(=O)c1ccc(Br)cc1 | 0 | 4 | 107 | 11 | 0 | 1 | . | . | . | .
Cc1cc(C)c(S(=O)(=O)N2CCc3ccccc32)c(C)c1 | 0.9* | -3 | 103 | 3 | 0 | 2 | 207 | 0 | 108 | 0
Cc1cc(C)c(OCC(=O)Nc2ccccc2N2CCOCC2)c(C)c1 | 11* | -3 | 104 | 8 | -1 | 4 | 87 | 0 | 110 | 0
Cc1cc(C)cc(NC(=O)Cc2ccc(NC3=NC4CS(=O)(=O)CC4S3)cc2)c1 (stereo unspecified) | 0 | 9 | 98 | -14 | 0 | -5 | . | . | . | .
Cc1ccccc1NC(=O)c1ccccc1NC(=O)c1ccco1 | 0 | 4 | 111 | 9 | -1 | -1 | . | . | . | .
COc1ccc(NC(=O)CSc2nnc(Cc3cccn3C)n2-c2ccc(C)cc2)cc1OC | 6.7* | 0 | 92 | 5 | -1 | -1 | 99 | 0 | 112 | 0
CCC(=O)N(C)CCc1cc2c(c(OC)c1/C=N/NC(=O)[C@H]1C[C@@H]1c1ccccc1)OCO2 | 3.5* | 1 | 79 | -7 | 0 | 4 | 87 | 0 | 102 | 0
O=C(COC(=O)c1ccc(F)c(S(=O)(=O)N2CCOCC2)c1)NCCc1ccc(F)cc1 | 0 | 7 | 97 | 4 | -1 | -6 | . | . | . | .
